Assay results: PMC4222540 (Biochemistry, 2014)

Tests used:
wild-type cPAH = target: T1, wild-type cPAH (Chromobacterium violaceum, UniProt P30967); test: ITC, Fe; type: binding; conditions: anaerobic, 25 °C, 2.5 mM TCEP
T1 sequence (P30967 1-297): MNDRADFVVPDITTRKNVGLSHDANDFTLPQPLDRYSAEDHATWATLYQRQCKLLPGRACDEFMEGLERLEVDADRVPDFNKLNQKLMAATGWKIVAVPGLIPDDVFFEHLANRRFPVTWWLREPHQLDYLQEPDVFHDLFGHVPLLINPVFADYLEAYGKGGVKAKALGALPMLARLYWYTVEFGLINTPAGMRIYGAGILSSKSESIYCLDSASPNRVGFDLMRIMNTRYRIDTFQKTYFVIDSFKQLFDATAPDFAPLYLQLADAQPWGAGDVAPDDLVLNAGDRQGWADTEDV
How it was run: (§1)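 Untagged cPAH (wild type or Asp139 point mutant), expressed from pET3a and purified by anion-exchange and size-exclusion chromatography, in apo form. Anaerobic ITC under argon at 25 °C: 500 μM ferrous ammonium sulfate in dialysis buffer with 2.5 mM TCEP titrated into 50 μM protein containing 2.5 mM TCEP. 18 injections of 2 μL, 180 s apart.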

cPAH D139N [1] = target: T2, cPAH D139N (Chromobacterium violaceum, UniProt P30967, D139N); test: ITC, Fe; type: binding; conditions: anaerobic, 25 °C, 2.5 mM TCEP
T2 sequence (P30967 1-297 D139N): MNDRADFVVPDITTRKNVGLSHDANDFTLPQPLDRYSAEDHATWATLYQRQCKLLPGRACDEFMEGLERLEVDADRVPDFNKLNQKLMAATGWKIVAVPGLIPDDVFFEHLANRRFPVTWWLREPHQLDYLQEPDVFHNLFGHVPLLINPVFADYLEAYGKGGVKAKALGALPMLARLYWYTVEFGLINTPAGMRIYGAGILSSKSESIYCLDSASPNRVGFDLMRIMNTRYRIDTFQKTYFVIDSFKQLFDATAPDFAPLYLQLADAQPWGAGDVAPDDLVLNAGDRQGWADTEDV
How it was run: as §1

cPAH D139A [2] = target: T3, cPAH D139A (Chromobacterium violaceum, UniProt P30967, D139A); test: ITC, Fe; type: binding
T3 sequence (P30967 1-297 D139A): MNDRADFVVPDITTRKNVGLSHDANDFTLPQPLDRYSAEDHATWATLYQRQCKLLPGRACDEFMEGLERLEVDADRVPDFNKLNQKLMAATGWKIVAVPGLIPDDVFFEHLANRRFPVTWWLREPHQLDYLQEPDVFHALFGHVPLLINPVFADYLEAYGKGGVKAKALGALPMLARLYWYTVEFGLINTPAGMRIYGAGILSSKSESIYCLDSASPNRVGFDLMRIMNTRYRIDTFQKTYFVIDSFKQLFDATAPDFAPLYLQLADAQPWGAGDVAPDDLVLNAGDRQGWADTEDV
How it was run: as §1

cPAH D139E [3] = target: T4, cPAH D139E (Chromobacterium violaceum, UniProt P30967, D139E); test: ITC, Fe; type: binding
T4 sequence (P30967 1-297 D139E): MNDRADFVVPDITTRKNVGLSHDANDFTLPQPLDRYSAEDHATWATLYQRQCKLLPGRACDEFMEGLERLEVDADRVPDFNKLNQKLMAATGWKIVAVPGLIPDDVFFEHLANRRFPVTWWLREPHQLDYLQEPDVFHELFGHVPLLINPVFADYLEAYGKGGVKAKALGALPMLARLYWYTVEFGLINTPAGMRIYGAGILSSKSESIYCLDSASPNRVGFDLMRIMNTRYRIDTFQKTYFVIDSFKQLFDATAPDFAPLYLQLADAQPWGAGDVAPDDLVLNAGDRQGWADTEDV
How it was run: as §1

cPAH D139K = target: T5, cPAH D139K (Chromobacterium violaceum, UniProt P30967, D139K); test: ITC, Fe; type: binding
T5 sequence (P30967 1-297 D139K): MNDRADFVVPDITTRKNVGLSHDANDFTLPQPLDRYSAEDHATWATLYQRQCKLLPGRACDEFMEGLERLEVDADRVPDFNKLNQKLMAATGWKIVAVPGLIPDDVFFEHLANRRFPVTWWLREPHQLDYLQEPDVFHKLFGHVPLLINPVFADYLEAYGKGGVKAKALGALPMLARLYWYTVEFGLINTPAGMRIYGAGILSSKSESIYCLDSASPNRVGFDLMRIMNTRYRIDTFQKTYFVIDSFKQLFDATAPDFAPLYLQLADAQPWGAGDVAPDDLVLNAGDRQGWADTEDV
How it was run: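 Untagged apo cPAH D139K, purified by anion-exchange and size-exclusion chromatography. Anaerobic ITC under argon at 25 °C with 2.5 mM TCEP in titrant and in 50 μM protein. FeSO4 titrated at 10-fold excess (500 μM) and again at 20-fold excess over protein. 18 injections of 2 μL, 180 s apart.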

cPAH D139A [4] = target: T3, cPAH D139A; test: Steady-state kinetics of phenylalanine hydroxylation; type: biochemical; conditions: read-out: KM (DMPH), DMPH4 varied at saturated Phe (1 mM), 20 °C, pH 7.4
cPAH D139N [5] = target: T2, cPAH D139N; test: as above; type: biochemical; conditions: read-out: KM (DMPH), DMPH4 varied at saturated Phe (1 mM), 20 °C, pH 7.4
cPAH D139E [6] = target: T4, cPAH D139E; test: as above; type: biochemical; conditions: read-out: KM (DMPH), DMPH4 varied at saturated Phe (1 mM), 20 °C, pH 7.4
[7] = Steady-state kinetics: turnover; type: biochemical, Chromobacterium violaceum; conditions: for fold lower kcat relative to wild-type cPAH / kcat: enzyme variant as labelled; for kcat: DMPH4 cofactor, 20 °C, pH 7.4
How it was run: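 Phenylalanine hydroxylation followed by tyrosine formation at 275 nm (ε275 = 1405 L mol−1 cm−1) at 20 ± 1 °C. Enzyme ranged from 1 μM (wild type) to 30 μM (D139A), with 5-fold molar excess of ferrous ammonium sulfate, 5 mM DTT and 1000 units/mL catalase in 0.1 M O2-saturated Na-HEPES, pH 7.4. DMPH4 was varied at 1 mM Phe, and Phe was varied at 350 μM DMPH4. Triplicates were fit to Michaelis–Menten and reported as mean ± SD of three independent experiments.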

[8] = 20-fold excess of FeSO4, anaerobic, 25 °C, 2.5 mM TCEP

## O=S(=O)([O-])[O-].O=S(=O)([O-])[O-].[Fe+2].[NH4+].[NH4+] [Fe(II), ferrous ammonium sulfate]
wild-type cPAH
  Kd: 151 ± 30 nM
  N (ITC stoichiometry): 0.8
  ΔH: –4.0 ± 0.1 kcal mol^–1
  ΔS: 18 cal mol^–1
cPAH D139N [1]
  Kd: 139 ± 60 nM
  N (ITC stoichiometry): 0.7
  ΔH: –4.5 ± 0.3 kcal mol^–1
  ΔS: 16 cal mol^–1
cPAH D139A [2]
  fold increase in Kd for iron vs wild type: ~6 fold
cPAH D139A [2]; anaerobic, 25 °C, 2.5 mM TCEP
  Kd: 944 ± 170 nM
  N (ITC stoichiometry): 0.9
  ΔH: –2.5 ± 0.1 kcal mol^–1
  ΔS: 19 cal mol^–1
cPAH D139E [3]
  fold increase in Kd for iron vs wild type: ~4 fold
cPAH D139E [3]; anaerobic, 25 °C, 2.5 mM TCEP
  Kd: 479 ± 170 nM
  N (ITC stoichiometry): 0.8
  ΔH: –1.5 ± 0.1 kcal mol^–1
  ΔS: 24 cal mol^–1
cPAH D139K
  fold reduction in binding affinity for iron vs wild type: ~500 fold
cPAH D139K; 10-fold excess of FeSO4 (500 µM)
  iron binding (ITC isotherm): no binding was observed
cPAH D139K; [8]
  Kd: 76500 ± 700 nM
  N (ITC stoichiometry): 1
  ΔH: 1.4 ± 0.6 kcal mol^–1
  ΔS: 23 cal mol^–1

## CC1Nc2nc(N)[nH]c(=O)c2NC1C (centres unmarked) [DMPH, 6,7-dimethyl-5,6,7,8-tetrahydropterine]
cPAH D139A [4]
  Km: 254 ± 47 µM
cPAH D139N [5]
  Km: 262 ± 41 µM
cPAH D139E [6]
  Km: 236 ± 38 µM

B1: D139N (protein, UniProt P30967 1-297, looked up, variant D139N)
Phenylalanine-4-hydroxylase: MNDRADFVVPDITTRKNVGLSHDANDFTLPQPLDRYSAEDHATWATLYQRQCKLLPGRACDEFMEGLERLEVDADRVPDFNKLNQKLMAATGWKIVAVPGLIPDDVFFEHLANRRFPVTWWLREPHQLDYLQEPDVFHNLFGHVPLLINPVFADYLEAYGKGGVKAKALGALPMLARLYWYTVEFGLINTPAGMRIYGAGILSSKSESIYCLDSASPNRVGFDLMRIMNTRYRIDTFQKTYFVIDSFKQLFDATAPDFAPLYLQLADAQPWGAGDVAPDDLVLNAGDRQGWADTEDV
[7]
  fold lower kcat relative to wild-type cPAH: ~16 fold
  kcat: 1.2 ± 0.1 s^–1

B2: D139E (protein, UniProt P30967 1-297, looked up, variant D139E)
Phenylalanine-4-hydroxylase: MNDRADFVVPDITTRKNVGLSHDANDFTLPQPLDRYSAEDHATWATLYQRQCKLLPGRACDEFMEGLERLEVDADRVPDFNKLNQKLMAATGWKIVAVPGLIPDDVFFEHLANRRFPVTWWLREPHQLDYLQEPDVFHELFGHVPLLINPVFADYLEAYGKGGVKAKALGALPMLARLYWYTVEFGLINTPAGMRIYGAGILSSKSESIYCLDSASPNRVGFDLMRIMNTRYRIDTFQKTYFVIDSFKQLFDATAPDFAPLYLQLADAQPWGAGDVAPDDLVLNAGDRQGWADTEDV
[7]
  fold lower kcat relative to wild-type cPAH: 10 fold
  kcat: 1.9 ± 0.1 s^–1

B3: D139K (protein, UniProt P30967 1-297, looked up, variant D139K)
Phenylalanine-4-hydroxylase: MNDRADFVVPDITTRKNVGLSHDANDFTLPQPLDRYSAEDHATWATLYQRQCKLLPGRACDEFMEGLERLEVDADRVPDFNKLNQKLMAATGWKIVAVPGLIPDDVFFEHLANRRFPVTWWLREPHQLDYLQEPDVFHKLFGHVPLLINPVFADYLEAYGKGGVKAKALGALPMLARLYWYTVEFGLINTPAGMRIYGAGILSSKSESIYCLDSASPNRVGFDLMRIMNTRYRIDTFQKTYFVIDSFKQLFDATAPDFAPLYLQLADAQPWGAGDVAPDDLVLNAGDRQGWADTEDV
[7]; nonenzymatic amounts of protein required for minimal tyrosine formation
  catalytic activity (hydroxylation of phenylalanine to tyrosine): inactive

B4: wild type: wild-type phenylalanine hydroxylase from Chromobacterium violaceum (cPAH) (protein, UniProt P30967 1-297, looked up)
Phenylalanine-4-hydroxylase: MNDRADFVVPDITTRKNVGLSHDANDFTLPQPLDRYSAEDHATWATLYQRQCKLLPGRACDEFMEGLERLEVDADRVPDFNKLNQKLMAATGWKIVAVPGLIPDDVFFEHLANRRFPVTWWLREPHQLDYLQEPDVFHDLFGHVPLLINPVFADYLEAYGKGGVKAKALGALPMLARLYWYTVEFGLINTPAGMRIYGAGILSSKSESIYCLDSASPNRVGFDLMRIMNTRYRIDTFQKTYFVIDSFKQLFDATAPDFAPLYLQLADAQPWGAGDVAPDDLVLNAGDRQGWADTEDV
[7]
  kcat: 18.6 ± 0.1 s^–1

B5: D139A (protein, UniProt P30967 1-297, looked up, variant D139A)
Phenylalanine-4-hydroxylase: MNDRADFVVPDITTRKNVGLSHDANDFTLPQPLDRYSAEDHATWATLYQRQCKLLPGRACDEFMEGLERLEVDADRVPDFNKLNQKLMAATGWKIVAVPGLIPDDVFFEHLANRRFPVTWWLREPHQLDYLQEPDVFHALFGHVPLLINPVFADYLEAYGKGGVKAKALGALPMLARLYWYTVEFGLINTPAGMRIYGAGILSSKSESIYCLDSASPNRVGFDLMRIMNTRYRIDTFQKTYFVIDSFKQLFDATAPDFAPLYLQLADAQPWGAGDVAPDDLVLNAGDRQGWADTEDV
[7]
  fold lower kcat relative to wild-type cPAH: ~100 fold
  kcat: 0.19 ± 0.01 s^–1
